Among the data in ChEMBL document CHEMBL4513216, “Probing the Open Global Health Chemical Diversity Library for Multistage-Active Starting Points for Next-Generation Antimalarials” (ACS Infect Dis, 2020) are cytotoxicity values, retold here.

The series is described as follows: Toxicity liver stage against HepG2, at 10uM. It counts as cell-based. The settings on record: human, HepG2-A16-CD81EGFP cells; read-out: INHIBITION
Also on record: test concentration 10 uM, cell line HepG2-A16-CD81EGFP. In outline: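 Uninfected HepG2-A16-CD81EGFP cells, 3 × 10^3 per well, 1536-well, plated on prespotted compound at 10 μM final, parasite-free screening media added to match infected plates; puromycin 10 μM positive, DMSO 0.5% negative; run in parallel with 48 h PbLuc assay at 37 °C, 5% CO2; viability by CellTiter-Glo luminescence, normalized to controls.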
As to `CC(=O)Nc1ccc(OCc2noc(C(=O)N3CCCC3)n2)cc1`, the cytotoxicity at 10 µM was -12.3%.

Consider `CC(C)CNC(=O)CNc1c(NCc2ccco2)c(=O)c1=O`, for which the cytotoxicity at 10 µM is -0.817%.

Regarding `CS(=O)(=O)N1CCN(C(=O)c2cnn3c2OCCC3)CC1`, the cytotoxicity at 10 µM is -3.45%.

For the compound `Cc1cc(=O)n(CCNS(=O)(=O)c2ccccc2)cn1`, the cytotoxicity at 10 µM was 3.33%.

On to `CN(C)CC1CSCCCN1S(=O)(=O)Cc1ccc(C(F)(F)F)cc1` (configuration not stated), for which the cytotoxicity at 10 µM is -5.36%.

On to `O=C(CC1CCCC1)N1CCN(c2ccc(-n3cncn3)nn2)CC1`, for which the cytotoxicity at 10 µM is -11.9%.

As to `CC1c2ncc(COCC3CCOCC3)n2CCN1C(=O)c1ccoc1` (configuration not stated), the cytotoxicity at 10 µM was 7.01%.

Consider `CC(C)N1CCN(C)C2(CCN(C(=O)c3ccnnc3)CC2)C1=O`, for which the cytotoxicity at 10 µM came out at 8.64%.

With `Cc1cnc2n(c1=O)C(CC(=O)NCc1cc(-c3cccs3)on1)CS2` (configuration not stated), the cytotoxicity at 10 µM is -1.51%.

On to `CCN(CC)CCNS(=O)(=O)c1cccc(CSC)c1`, for which the cytotoxicity at 10 µM is -7.99%.

With `Cc1c(CN(C)C(=O)c2ccnn2C)cnn1C`, the cytotoxicity at 10 µM was -5.33%.

Consider `CCc1nc(NCCCOC)c2c(n1)c(C)nn2C`, for which the cytotoxicity at 10 µM came out at 2.92%.

Regarding `Cc1nc2c(c(=O)[nH]1)CCN(Cc1ccc3c(c1)CCCN3C)C2`, the cytotoxicity at 10 µM was -1.87%.

As for `Cc1nc(-c2ccnn2C)cc(C2CCCN(S(C)(=O)=O)C2)n1` (configuration not stated), the cytotoxicity at 10 µM was -0.66%.

With `Cc1ncc(-c2ccccn2)c(CCNC(=O)C2CCCC2)n1`, the cytotoxicity at 10 µM was determined as 16.4%.

Turning to `Nc1ncc(CN2CCC(O)(c3ccccc3F)CC2)cn1`, the cytotoxicity at 10 µM was found to be 1%.

Regarding `Cc1cc2nccc(C3CCCN(C(=O)c4ccccc4F)C3)n2n1` (configuration not stated), the cytotoxicity at 10 µM came to 13.6%.

Consider `CCc1n[nH]c(C(=O)NCCn2nccc2C)c1C`, for which the cytotoxicity at 10 µM is -7.28%.

As for `O=C(c1cc[nH]n1)N1CCCC1c1cnccn1` (configuration not stated), the cytotoxicity at 10 µM is -25.4%.

`O=S(=O)(c1ccccc1)N1CCCC(c2nccs2)C1` (configuration not stated): the cytotoxicity at 10 µM is -23.4%.

`COCC(=O)N1CCCCC1c1nccc(C)n1` (configuration not stated): the cytotoxicity at 10 µM is -14.6%.

In the case of `Cc1nc(C2CN(C)CCO2)cc(N2CCSCC2)n1` (configuration not stated), the cytotoxicity at 10 µM was -15.6%.

In the case of `COCCN1CCC(Cc2cncc(-c3ccc(C(=O)O)cc3)n2)CC1`, the cytotoxicity at 10 µM is -27.6%.

Turning to `NC(=O)CN1CCC(NCc2cc(C(F)(F)F)ccc2Cl)CC1`, the cytotoxicity at 10 µM is -3.01%.

`CC(NC1(CNS(C)(=O)=O)CCCC1)c1ccccc1` (configuration not stated): the cytotoxicity at 10 µM amounted to 8.43%.

As to `O=C(Nc1ccc(N2CCCCC2)cn1)C1CCCN1C(=O)C1CC1` (configuration not stated), the cytotoxicity at 10 µM is -6.35%.

Turning to `O=C(CCC(F)(F)F)NCC1CCCS1` (configuration not stated), the cytotoxicity at 10 µM is -1.58%.

As to `Cc1cc(F)cc(S(=O)(=O)Nc2noc(C)n2)c1`, the cytotoxicity at 10 µM was determined as 3.11%.

Consider `Cc1noc(CCNC(=O)C2CSCN2C(=O)C2CCCC2)n1` (configuration not stated), for which the cytotoxicity at 10 µM was -45%.

Take `CCOC(=O)N(C)C1CCN(Cc2csc(C)n2)CC1`: the cytotoxicity at 10 µM is -3.37%.

`CCNc1cc2c(nn1)CCN(C(=O)C1COc3ccccc3O1)C2` (configuration not stated): the cytotoxicity at 10 µM is -6.34%.

For the compound `COCCC(=O)N(Cc1ccccn1)Cc1ccccc1C`, the cytotoxicity at 10 µM came out at 2.14%.

`CC(CS(C)(=O)=O)N(C(=O)CCc1ccc(Cl)s1)C1CC1` (configuration not stated): the cytotoxicity at 10 µM is 1.92%.

With `CCc1nc(NS(=O)(=O)c2cc(C)ccc2Br)no1`, the cytotoxicity at 10 µM was found to be 4.66%.

For `CC(C)CN1CCN(C(=O)c2cccnc2-n2cncn2)CC1`, the cytotoxicity at 10 µM turned out to be 1.53%.

For `Cc1cc(CN2CCN(C(=O)Cc3ccccc3F)CC2)on1`, the cytotoxicity at 10 µM is -4.02%.

With `Cc1ccoc1C(=O)NCCOc1ccc(C(F)(F)F)cn1`, the cytotoxicity at 10 µM was -4.02%.

Turning to `CC(C)c1nc(C2CCCN2C(=O)CN(C)Cc2ccccc2)no1` (configuration not stated), the cytotoxicity at 10 µM is -4.86%.

Consider `COc1cncc(N2CCN(Cc3ccco3)CC2)n1`, for which the cytotoxicity at 10 µM was determined as 0.197%.

Consider `CC(C)c1nc(C2CCCN2CCS(C)(=O)=O)no1` (configuration not stated), for which the cytotoxicity at 10 µM stood at 6.51%.

Take `OCc1ccc(N2CCN(c3ncccn3)CC2)c(F)c1`: the cytotoxicity at 10 µM was -23.8%.

As for `CSc1ccc(OC(C)C(=O)Nc2cc[nH]n2)cc1` (configuration not stated), the cytotoxicity at 10 µM came to 7.71%.

On to `Cc1nc(NCC2CC2)nc2c1COCC21CCN(C)C1` (configuration not stated), for which the cytotoxicity at 10 µM is -0.722%.

Take `CC(=O)N1CC[C@]2(O)CCN(Cc3nc(C)c[nH]3)C[C@@H]2C1`: the cytotoxicity at 10 µM was -5.79%.

In the case of `c1ccc(-c2cc(NCCCC3CCOC3)n3nccc3n2)cc1` (configuration not stated), the cytotoxicity at 10 µM was -0.309%.

`CCn1ncnc1C(C)NC(=O)Cc1cc2c(cc1Cl)OCCO2` (configuration not stated): the cytotoxicity at 10 µM is -6.38%.

In the case of `O=C(c1ccnc(CC2COc3ccccc3C2)c1)N1CCCC1` (configuration not stated), the cytotoxicity at 10 µM stood at 1.7%.

In the case of `Cc1cccc(OC2CN(C(=O)C3CC(=O)N(C4CC4)C3)C2)c1` (configuration not stated), the cytotoxicity at 10 µM is -0.503%.

For `CC(C)n1cnnc1CN(C)C(=O)c1ccccc1-n1cncn1`, the cytotoxicity at 10 µM was -1.49%.

Turning to `Nc1nnc(CCNC(=O)c2cccc(C3CCCNC3)c2)s1` (configuration not stated), the cytotoxicity at 10 µM amounted to 2.9%.

With `Cn1ncc2c(N3CCCN4CCC[C@H]4C3)nc(C(C)(C)C)nc21`, the cytotoxicity at 10 µM is -128%.

`COc1ccc(CN2CCC(CO)(Cc3ccc(Cl)cc3)CC2)c(O)c1`: the cytotoxicity at 10 µM is -134%.

In the case of `Cc1sc2nc(CCN)nc(N3CCS(=O)(=O)CC3)c2c1C`, the cytotoxicity at 10 µM was -44.1%.

For the compound `CN(C)C(C(=O)NC1(CO)CCCC1)c1ccc(F)cc1` (configuration not stated), the cytotoxicity at 10 µM is -48.2%.

Consider `COc1cccc(CC(=O)N2CCC(Cc3nnc(SC)n3C)CC2)c1`, for which the cytotoxicity at 10 µM was -40.2%.

As to `Nc1nc2c(c(N3CCC(CCn4cccn4)CC3)n1)CCNCC2`, the cytotoxicity at 10 µM was -4.17%.

In the case of `NC(=O)CN1CC2(CCC1=O)CCN(Cc1ccc(F)cc1Cl)CC2`, the cytotoxicity at 10 µM was found to be 3.59%.

For the compound `CCn1c(-c2ccccc2)nn(CC(=O)NCCc2c[nH]cn2)c1=O`, the cytotoxicity at 10 µM was -2.99%.

As to `O=C(CCN1CCNCC1)N1CCC2(CC1)c1ccccc1CC2O` (configuration not stated), the cytotoxicity at 10 µM was -9.43%.

Take `CCc1cc(N(C)Cc2nonc2C)nc(N(C)C)n1`: the cytotoxicity at 10 µM is -6.32%.

In the case of `CCCN1CCC(Cc2nn3c(C(C)C)nnc3s2)CC1`, the cytotoxicity at 10 µM is -6.17%.

As to `O=C1CC[C@H]2CN(Cc3cccc(F)c3)CC[C@H]2N1CCc1c[nH]cn1`, the cytotoxicity at 10 µM was -1.04%.

In the case of `O=C(Nc1ccc(F)cc1)N1CCC2(CCC(=O)N(C3CC3)C2)CC1`, the cytotoxicity at 10 µM amounted to 5.54%.

For the compound `O=C(NCc1nc(-c2ncccn2)no1)c1ccc(C2CCCO2)s1` (configuration not stated), the cytotoxicity at 10 µM was found to be 0.774%.

With `COc1ccc(/C=C/CN2CCC3(C2)CN(C)C(=O)O3)cc1` (configuration not stated), the cytotoxicity at 10 µM stood at 0.313%.

As to `NC(=O)Cn1cc(NC(=O)N2CCC(c3ccccc3)CC2)cn1`, the cytotoxicity at 10 µM is -7.69%.

Take `Cc1cccc(CN2CCC[C@@H]3CN(C(=O)c4ccco4)C[C@@H]32)n1`: the cytotoxicity at 10 µM was -3.49%.

For the compound `Cc1nc(CN2CCC3(CC2)C(=O)N(C)CCN3C)cs1`, the cytotoxicity at 10 µM was determined as 4.37%.

`Cc1nc(CN2CCO[C@@H]3CC(COc4ccccn4)C[C@H]32)cs1` (some centres not stated): the cytotoxicity at 10 µM was found to be 8.57%.

Take `COc1ccc(OCc2sc(C3(O)CCCNCC3)nc2C)cc1` (configuration not stated): the cytotoxicity at 10 µM was -3.66%.

As for `O=C(Cc1ccsc1)N1Cc2nc(CN3CCCCC3)oc2C1`, the cytotoxicity at 10 µM came to 7.19%.

Take `O=c1[nH]c2cn(-c3ccc(Br)cc3)c(=O)n2[nH]1`: the cytotoxicity at 10 µM is -5.51%.
